Results taken from PMC7341950 (Nature chemistry, 2019).
Peptide text beside a SMILES is read from it. * marks the point of attachment. Cbz = O=C(OCc1ccccc1)*

Tested on: HeLa cells
Assay: Radiolabel pulse-chase of cellular protein breakdown
Type: cell-based, human
Details: 35S-Met/35S-Cys label, 4 hr chase
Outline: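 Cellular proteins were metabolically labeled with ³⁵S-Met and ³⁵S-Cys, then chased in unlabeled ("cold") medium. During the chase, cells were left untreated or given DMSO, test compound, or the proteasome inhibitor MG132 as a reference. Compounds were tested at more than one concentration to follow degradation across doses. Bars show mean values.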

SMILES: CC(C)C[C@@H](C=O)NC(=O)[C@H](CC(C)C)NC(=O)[C@H](CC(C)C)NC(=O)OCc1ccccc1 [MG132] (Cbz-Leu-Leu-Leu-aldehyde)
- cellular protein breakdown: inhibit
